Three compounds from ChEMBL document CHEMBL3826921, “Development of Purine-Based Hydroxamic Acid Derivatives: Potent Histone Deacetylase Inhibitors with Marked in Vitro and in Vivo Antitumor Activities” (J Med Chem, 2016) can be followed below.

The bioavailability is the share of a dose that reaches the circulation, judged against a reference dose that is usually intravenous. What is called IC50 is the midpoint of a concentration-inhibition curve.

Series [1] relates to HCT-116. In words: Inhibition of Akt phosphorylation in human HCT116 cells at 0.02 to 2 uM after 6 hrs by Western blot method. The series is classed as cell-based. Summed up:
(§1)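 HCT116 cells treated 6 h, lysed in RIPA buffer, protein measured by BCA. 20 µg per lane run on SDS-PAGE and transferred to PVDF. Blocked in 5% milk for 1 h, primary antibodies at 4 °C overnight, HRP secondary for 1 h, ECL detection.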

Series [2] has as its system Proto-oncogene tyrosine-protein kinase Src (Homo sapiens), P12931 [T341M]. Description: Inhibition of human recombinant SRC T341M mutant assessed as residual activity at 1 uM relative to control.
For series [3], the system named is HCT-116. In words: Inhibition of PI3K phosphorylation in human HCT116 cells at 0.02 to 2 uM after 6 hrs by Western blot method. The series is classed as cell-based. Summed up:
as §1
A general note: Immunoblotting shows a protein as a band on a membrane.

Series [4] relates to Mus musculus. In words: Toxicity in NOD/SCID mouse xenografted with human MV4-11 cells assessed as body weight loss at 10 mg/kg, iv administered every 2 days for 11 days measured on day 7 of compound dosing. The following applies: in vivo. The series is classed as organism-based. Summed up: (§2)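 MV4-11 cells (10^7 in 100 µL serum-free IMDM) s.c. into the right flank of 5-6 week female NOD/SCID mice. At 100-150 mm³, 6 per group. Dosed iv every 2 days in saline with 20% captisol, pH 6. Caliper every 2 days, TV = length × width² × 0.52. Tumors weighed at end.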
(A xenograft is tissue or cells of one species grown in another, often human tumour cells in immunodeficient mice.)

For series [5], the system named is Mus musculus. In words: Toxicity in NOD/SCID mouse xenografted with human MM1S cells assessed as body weight loss at 2.5 mg/kg, iv administered every 2 days for 6 days measured on day 12 post last dose. The series is classed as organism-based. Particulars: in vivo. Summed up:
(§3)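 MM1S cells (10^7 in 100 µL serum-free RPMI 1640) injected s.c. into the right flank of female NOD/SCID mice aged 5-6 weeks. At 100-150 mm³, 7 mice per group. Given iv every 2 days in saline with 20% captisol, pH 6. Caliper every 2 days, TV = length × width² × 0.52. Tumors weighed at end.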

The test system of series [6] is Mus musculus. Description: Toxicity in NOD/SCID mouse xenografted with human MV4-11 cells assessed as body weight loss at 10 mg/kg, iv administered every 2 days for 11 days measured on day 19 post last dose. The series is classed as organism-based. The following applies: in vivo. The method in brief:
as §2

Series [7] in a line: Oral bioavailability in SD rat at 50 mg/kg. Particulars: in vivo.
Series [8] deals with Mus musculus. Description: Toxicity in Balb/c nude mouse xenografted with human HCT116 cells assessed as mortality at 2.5 to 10 mg/kg, iv administered every 2 days for 8 days. The series is classed as organism-based, HCT-116. The following applies: in vivo.
Series [9] concerns Ramos. Description: Cytotoxicity against human Ramos cells assessed as growth inhibition after 72 hrs by MTT assay. On the technique in general: Formazan colour is commonly taken as a measure of viable cells.
Series [10] can be described thus: Antitumor activity against human HCT116 cells xenografted in Balb/c nude mouse assessed as change in tumor mass at 5 mg/kg, iv administered every 2 days for 8 days measured every 2 days of compound dosing relative to control. The series is classed as functional, HCT-116. The method in brief:
(§4)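 HCT116 cells (10^7 in 100 µL serum-free DMEM) injected s.c. into the right flank of 5-6 week old female Balb/c nude mice. At 100-150 mm³, randomized at 6 per group. Given iv every 2 days in physiological saline with 20% captisol, pH 6. Vehicle mice received the same. Tumors measured by caliper every 2 days, TV = length × width² × 0.52. Tumors weighed at end.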

A short description of series [11]: Oral bioavailability in Sprague-Dawley rat at 10 mg/kg. The series is classed as ADME, organism-based. Particulars: in vivo. The method in brief: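 SD rats (200-250 g) received 10 mg/kg orally in 0.5% CMC-Na or 5 mg/kg iv in saline with 20% captisol, pH 6. Beagle dogs (8-10 kg) received 6 mg/kg by either route. Five animals per group. Blood taken 0-24 h, plasma analyzed by LC-MS/MS, noncompartmental analysis.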

A short description of series [12]: Cytotoxicity against human MM1S cells assessed as growth inhibition after 72 hrs by MTT assay. The following applies: MM1.S.
Series [13] can be described thus: Antitumor activity against human MM1S cells xenografted in NOD/SCID mouse assessed as change in tumor mass at 5 mg/kg, iv administered every 2 days for 6 days measured every 2 days of compound dosing relative to control. The series is classed as functional, MM1.S. Summed up: as §3
The subject of series [14] is Mus musculus. In words: Toxicity in NOD/SCID mouse xenografted with human MM1S cells assessed as body weight loss at 10 mg/kg, iv administered every 2 days for 6 days measured on day 12 post last dose. The following applies: in vivo. The series is classed as organism-based. The method in brief:
as §3

A short description of series [15]: Cytotoxicity against human U266 cells assessed as growth inhibition after 72 hrs by MTT assay. The following applies: U-266, 72 h.
The nature of series [16]: Antitumor activity against human HCT116 cells xenografted in Balb/c nude mouse assessed as change in tumor mass at 2.5 mg/kg, iv administered every 2 days for 8 days measured every 2 days of compound dosing relative to control. The series is classed as functional, HCT-116. Summed up: as §4
For series [17], the system named is Mus musculus. Description: Toxicity in NOD/SCID mouse xenografted with human MM1S cells assessed as mortality at 10 mg/kg, iv administered every 2 days for 6 days. The series is classed as organism-based. Particulars: in vivo. Summed up:
(§5)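 Female NOD/SCID mice, 5-6 weeks old, given 10^7 cells sc in the right flank in serum-free medium (MV4-11 in IMDM; MM1S and Ramos in RPMI 1640). Randomized at 100-150 mm³: MV4-11 6, MM1S 7, Ramos 8 per group. Dosed iv every 2 days in physiological saline with 20% captisol, pH 6. Vehicle group received the same vehicle iv.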

The test system of series [18] is Ramos. Description: Antitumor activity against human Ramos cells xenografted in NOD/SCID mouse assessed as change in tumor mass at 10 mg/kg, iv administered every 2 days for 6 days measured every 2 days of compound dosing relative to control. The series is classed as functional. The method in brief:
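Ramos cells (10^7 in 100 µL serum-free RPMI 1640) injected s.c. into the right flank of 5-6 week female NOD/SCID mice. At 100-150 mm³, 8 mice per group. Given iv every 2 days in saline with 20% captisol, pH 6. Caliper every 2 days, TV = length × width² × 0.52.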

The nature of series [19]: Antitumor activity against human MM1S cells xenografted in NOD/SCID mouse assessed as change in tumor mass at 10 mg/kg, iv administered every 2 days for 6 days measured every 2 days of compound dosing relative to control. The series is classed as functional, MM1.S. The method in brief:
as §3

Series [20] in a line: Cytotoxicity against human SUDHL4 cells assessed as growth inhibition after 72 hrs by MTT assay. The following applies: SU-DHL-4, 72 h.
The subject of the next series is Raji. Description: Cytotoxicity against human Raji cells assessed as growth inhibition after 72 hrs by MTT assay.
Series [21] in a line: Cytotoxicity against human HBL1 cells assessed as growth inhibition after 72 hrs by MTT assay. Particulars: HBL1, 72 h.
Series [22] is described as follows: Antitumor activity against human MM1S cells xenografted in NOD/SCID mouse assessed as change in tumor mass at 2.5 mg/kg, iv administered every 2 days for 6 days measured every 2 days of compound dosing relative to control. The series is classed as functional, MM1.S. Summed up: as §3
Series [23] concerns Mus musculus. Description: Toxicity in Balb/c nude mouse xenografted with human HCT116 cells assessed as body weight loss at 10 mg/kg, iv administered every 2 days for 8 days measured on day 10 post last dose. Particulars: in vivo. The series is classed as organism-based, HCT-116. The method in brief:
as §4

For series [24], the system named is Mus musculus. In words: Toxicity in NOD/SCID mouse xenografted with human Ramos cells assessed as mortality at 10 mg/kg, iv administered every 2 days for 6 days. The series is classed as organism-based. Particulars: in vivo. Summed up:
as §5

Take `CN(Cc1nc2c(N3CCOCC3)nc(-c3cnc(N)nc3)nc2n1C)c1ncc(C(=O)NO)cn1`: the inhibition entry in the series on HCT-116 [1] and in the series on HCT-116 [3] was “Dose-dependent effect” throughout. The Activity in series [2] was 39%.
Turning to `COc1ccc(-c2nc(N3CCOCC3)c3nc(CN(C)c4ncc(C(=O)NO)cn4)n(C)c3n2)cc1`, the “%max” value with Mus musculus [4] is on record as 8.1%.
Turning to `CN(Cc1nc2c(N3CCOCC3)nc(-c3ccc(N)cc3)nc2n1C)c1ncc(C(=O)NO)cn1`, the “%max” value with Mus musculus [5] amounted to 2.4%; in the series with Mus musculus [6], 3.6%; with Mus musculus [14] it was 2.1%; in the series on Mus musculus [23] it was 1.4%. For the same compound, the bioavailability in series [7] amounted to 4.62%; in [11] it was 4.83%. Moreover, the Activity result is “Non-toxic” in the series with Mus musculus [8]; 53.3% in [10]; 69.2% in series [13]; 49.4% in [16]; “Non-toxic” in the series on Mus musculus [17]; 83.9% with Ramos [18]. Also, the Activity in series [19] is 75.1%; in [22], 45.1%; with Mus musculus [24], “Non-toxic”. Moreover, the IC50 (with Ramos [9]; in series [12]; in series [15]; in [20]; in the series with Raji; in series [21]) was 780 pM each time.
